Reference: ChEMBL document CHEMBL4680226, “Design, synthesis, and evaluation of N-phenyl-4-(2-phenylsulfonamido)-benzamides as microtubule-targeting agents in drug-resistant cancer cells, displaying HDAC inhibitory response” (Eur J Med Chem, 2020)
Calls of active or inactive are those of the source. No cut-off for these calls is given here.

What was measured:
KB = experiment: Antiproliferative activity against human KB cells incubated for 48 hrs by SRB assay; type: functional
Summary of the method: (§1)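 KB parental and resistant sublines kept in RPMI 1640 with 5% FBS at 37 °C, 5% CO2. Cells plated, left overnight, then given graded compound concentrations for 48 h. A time-zero plate was fixed with 10% TCA at dosing. Cells were stained with 0.4% SRB in 1% acetic acid, unbound dye washed off, bound dye dissolved in 10 mM Tris base, and absorbance read at 515 nm.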

[1] = Antiproliferative activity against human KB-VIN cells incubated for 48 hrs by SRB assay; type: functional; settings: KBVIN; summary of the method: as §1
[2] = Antiproliferative activity against human KB7D cells incubated for 48 hrs by SRB assay; type: functional; summary of the method: as §1
KB7D [3] = experiment: Induction of apoptosis in human KB7D cells assessed as increase in activated gammaH2AX expression at 0.1 uM measured after 24 hrs by Western blot analysis; type: functional, cell-based
Summary of the method: (§2)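 Resistant KB cells attached overnight, then drug-treated at the stated concentrations and times (24 h or 48 h). Lysates were immunoblotted for cleaved PARP, caspase-3, -8 and -9, and γH2AX, with anti-mouse or anti-rabbit IgG secondaries.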

KB7D [4] = experiment: Induction of apoptosis in human KB7D cells assessed as increase in activated gammaH2AX expression measured after 24 hrs by Western blot analysis; type: functional, cell-based; summary of the method: as §2
Histone deacetylase 1 = Histone deacetylase 1 (Homo sapiens, UniProt Q13547); experiment: Inhibition of recombinant human full-length C-terminal FLAG-His tagged HDAC1 (1 to 482 residues) expressed in Sf21 insect cells using RHK-K(Ac)-AMC as substrate measured after 60 mins by fluorescence assay
Chain of Histone deacetylase 1 (Q13547 whole entry, the tested form may be a part): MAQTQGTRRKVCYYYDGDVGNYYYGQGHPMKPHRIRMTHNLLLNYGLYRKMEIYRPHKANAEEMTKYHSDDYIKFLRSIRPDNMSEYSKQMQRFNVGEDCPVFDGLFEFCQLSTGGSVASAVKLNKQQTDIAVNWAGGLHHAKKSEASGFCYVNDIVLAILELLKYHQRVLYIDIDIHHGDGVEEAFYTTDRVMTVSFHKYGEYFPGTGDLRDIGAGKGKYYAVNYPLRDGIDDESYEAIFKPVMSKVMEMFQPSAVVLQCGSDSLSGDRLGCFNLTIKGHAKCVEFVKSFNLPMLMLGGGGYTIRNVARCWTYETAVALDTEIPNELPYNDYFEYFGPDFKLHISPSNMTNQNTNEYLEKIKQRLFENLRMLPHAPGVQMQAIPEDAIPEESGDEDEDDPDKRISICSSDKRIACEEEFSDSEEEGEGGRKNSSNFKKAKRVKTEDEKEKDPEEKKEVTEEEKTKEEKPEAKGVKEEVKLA

Histone deacetylase 2 = Histone deacetylase 2 (Homo sapiens, UniProt Q92769); experiment: Inhibition of recombinant human C-terminal GST-tagged HDAC2 (1 to 488 residues) expressed in baculovirus infected insect cells using RHKKAc-AMC as substrate measured after 60 mins by fluorescence assay
Chain of Histone deacetylase 2 (Q92769 whole entry, the tested form may be a part): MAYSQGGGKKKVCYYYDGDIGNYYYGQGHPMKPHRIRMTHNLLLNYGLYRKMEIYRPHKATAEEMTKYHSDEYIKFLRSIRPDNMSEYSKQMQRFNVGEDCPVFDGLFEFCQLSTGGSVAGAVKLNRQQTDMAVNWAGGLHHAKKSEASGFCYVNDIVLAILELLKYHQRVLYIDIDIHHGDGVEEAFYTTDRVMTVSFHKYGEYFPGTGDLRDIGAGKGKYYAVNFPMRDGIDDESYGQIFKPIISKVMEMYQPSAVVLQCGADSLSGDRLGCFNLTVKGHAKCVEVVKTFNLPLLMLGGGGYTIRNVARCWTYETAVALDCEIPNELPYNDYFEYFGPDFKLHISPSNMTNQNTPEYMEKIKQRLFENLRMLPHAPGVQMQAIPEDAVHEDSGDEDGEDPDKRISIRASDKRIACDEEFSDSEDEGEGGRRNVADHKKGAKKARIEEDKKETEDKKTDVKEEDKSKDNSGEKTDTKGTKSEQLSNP

[5] = target: Histone deacetylase 3/Nuclear receptor corepressor 2 (HDAC3/NCoR2) (Homo sapiens, UniProt O15379); experiment: Inhibition of human recombinant HDAC3/NCOR2 using RHKKAc-AMC as substrate measured after 60 mins by fluorescence assay; type: protein-complex assay
Chain of Histone deacetylase 3/Nuclear receptor corepressor 2 (HDAC3/NCoR2) (O15379 whole entry): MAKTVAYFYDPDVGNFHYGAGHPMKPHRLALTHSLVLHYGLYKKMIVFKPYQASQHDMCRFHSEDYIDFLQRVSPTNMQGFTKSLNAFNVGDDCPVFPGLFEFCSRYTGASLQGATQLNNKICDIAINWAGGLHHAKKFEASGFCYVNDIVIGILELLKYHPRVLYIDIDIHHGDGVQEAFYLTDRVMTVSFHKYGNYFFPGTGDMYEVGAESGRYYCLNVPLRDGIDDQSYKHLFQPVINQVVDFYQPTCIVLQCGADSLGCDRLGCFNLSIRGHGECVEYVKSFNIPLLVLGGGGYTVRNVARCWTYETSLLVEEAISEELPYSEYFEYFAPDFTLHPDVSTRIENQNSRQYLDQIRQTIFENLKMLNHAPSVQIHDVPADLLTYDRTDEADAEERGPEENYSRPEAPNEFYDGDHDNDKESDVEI
Chain of Histone deacetylase 3/Nuclear receptor corepressor 2 (HDAC3/NCoR2) (Q9Y618 whole entry, further chain): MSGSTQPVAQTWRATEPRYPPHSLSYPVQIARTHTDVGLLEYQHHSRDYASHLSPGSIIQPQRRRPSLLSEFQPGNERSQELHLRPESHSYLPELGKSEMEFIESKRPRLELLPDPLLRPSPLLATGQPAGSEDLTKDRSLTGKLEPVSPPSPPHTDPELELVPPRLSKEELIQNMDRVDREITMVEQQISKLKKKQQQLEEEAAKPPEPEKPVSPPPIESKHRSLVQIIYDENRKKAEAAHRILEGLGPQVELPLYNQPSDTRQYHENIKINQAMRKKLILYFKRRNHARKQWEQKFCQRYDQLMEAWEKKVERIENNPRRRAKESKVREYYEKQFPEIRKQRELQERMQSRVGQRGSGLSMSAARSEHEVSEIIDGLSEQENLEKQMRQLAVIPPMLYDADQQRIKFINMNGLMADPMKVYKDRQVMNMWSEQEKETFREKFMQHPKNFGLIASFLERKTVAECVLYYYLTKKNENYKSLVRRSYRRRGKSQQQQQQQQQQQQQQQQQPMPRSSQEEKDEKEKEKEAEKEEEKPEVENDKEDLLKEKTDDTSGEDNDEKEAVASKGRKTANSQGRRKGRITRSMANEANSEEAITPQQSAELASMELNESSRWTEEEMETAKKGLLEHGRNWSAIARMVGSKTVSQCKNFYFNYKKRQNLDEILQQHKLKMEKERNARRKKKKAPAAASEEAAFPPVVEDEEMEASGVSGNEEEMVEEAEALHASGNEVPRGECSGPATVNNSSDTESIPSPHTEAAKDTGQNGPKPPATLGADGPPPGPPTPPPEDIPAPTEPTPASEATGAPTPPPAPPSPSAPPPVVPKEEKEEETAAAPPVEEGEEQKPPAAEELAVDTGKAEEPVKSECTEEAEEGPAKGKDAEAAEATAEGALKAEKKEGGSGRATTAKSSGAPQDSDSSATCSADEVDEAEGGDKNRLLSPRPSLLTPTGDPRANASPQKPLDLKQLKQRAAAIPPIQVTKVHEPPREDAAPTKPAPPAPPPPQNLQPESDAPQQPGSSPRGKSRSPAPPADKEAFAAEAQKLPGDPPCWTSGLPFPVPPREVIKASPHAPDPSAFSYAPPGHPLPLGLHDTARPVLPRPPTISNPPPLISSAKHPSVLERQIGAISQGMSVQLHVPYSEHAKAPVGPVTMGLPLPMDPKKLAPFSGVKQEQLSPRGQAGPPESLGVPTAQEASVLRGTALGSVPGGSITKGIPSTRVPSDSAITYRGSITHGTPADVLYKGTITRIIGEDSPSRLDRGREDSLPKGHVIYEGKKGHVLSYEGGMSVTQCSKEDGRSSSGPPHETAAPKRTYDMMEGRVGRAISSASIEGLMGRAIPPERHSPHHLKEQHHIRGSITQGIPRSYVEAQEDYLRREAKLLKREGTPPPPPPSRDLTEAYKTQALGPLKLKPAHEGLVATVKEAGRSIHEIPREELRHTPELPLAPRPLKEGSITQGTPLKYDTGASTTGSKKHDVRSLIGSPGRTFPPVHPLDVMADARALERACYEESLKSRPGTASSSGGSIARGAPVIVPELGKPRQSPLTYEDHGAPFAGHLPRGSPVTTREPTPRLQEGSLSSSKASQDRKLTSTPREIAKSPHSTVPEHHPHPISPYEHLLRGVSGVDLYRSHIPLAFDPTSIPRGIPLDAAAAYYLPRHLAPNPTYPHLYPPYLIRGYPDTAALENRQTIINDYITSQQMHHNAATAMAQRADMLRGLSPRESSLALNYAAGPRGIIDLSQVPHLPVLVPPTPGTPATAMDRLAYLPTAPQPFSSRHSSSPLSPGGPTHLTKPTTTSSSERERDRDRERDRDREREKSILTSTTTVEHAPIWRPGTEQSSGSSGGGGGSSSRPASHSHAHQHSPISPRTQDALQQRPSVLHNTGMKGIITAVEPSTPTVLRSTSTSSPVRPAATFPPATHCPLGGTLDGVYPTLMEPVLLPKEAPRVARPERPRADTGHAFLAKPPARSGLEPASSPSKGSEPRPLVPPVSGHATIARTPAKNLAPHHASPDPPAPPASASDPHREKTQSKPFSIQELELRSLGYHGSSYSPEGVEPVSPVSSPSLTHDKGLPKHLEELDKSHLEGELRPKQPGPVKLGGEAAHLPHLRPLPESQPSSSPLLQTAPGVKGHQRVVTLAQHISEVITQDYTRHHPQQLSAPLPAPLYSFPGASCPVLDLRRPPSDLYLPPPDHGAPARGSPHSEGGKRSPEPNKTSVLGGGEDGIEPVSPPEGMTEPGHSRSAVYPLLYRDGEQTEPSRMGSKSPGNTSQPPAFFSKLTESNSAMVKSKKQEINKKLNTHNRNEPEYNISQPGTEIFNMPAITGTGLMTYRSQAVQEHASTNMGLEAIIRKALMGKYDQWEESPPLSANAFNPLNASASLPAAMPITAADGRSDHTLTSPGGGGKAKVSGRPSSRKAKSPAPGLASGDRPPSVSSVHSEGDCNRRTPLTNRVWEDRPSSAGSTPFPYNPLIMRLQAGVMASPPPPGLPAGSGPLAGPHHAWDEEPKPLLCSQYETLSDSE

Histone deacetylase 8 = target: T1, Histone deacetylase 8 (Homo sapiens, UniProt Q9BY41); experiment: Inhibition of human recombinant HDAC8 using RHKAcKAc-AMC as substrate measured after 60 mins by fluorescence assay
T1 sequence (Q9BY41 whole entry): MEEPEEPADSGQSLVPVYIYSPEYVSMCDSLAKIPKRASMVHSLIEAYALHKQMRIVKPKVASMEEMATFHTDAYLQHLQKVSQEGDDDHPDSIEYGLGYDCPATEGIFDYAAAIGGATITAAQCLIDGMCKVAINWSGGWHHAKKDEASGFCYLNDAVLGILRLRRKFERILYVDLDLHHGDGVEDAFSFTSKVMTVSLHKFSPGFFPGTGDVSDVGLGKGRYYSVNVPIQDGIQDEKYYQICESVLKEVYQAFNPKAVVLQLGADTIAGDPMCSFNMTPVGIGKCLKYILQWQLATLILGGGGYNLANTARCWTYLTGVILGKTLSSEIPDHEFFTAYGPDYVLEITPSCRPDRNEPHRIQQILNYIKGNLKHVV

KB-VIN [6] = experiment: Induction of apoptosis in human KB-VIN cells assessed as increase in cleaved PARP expression at 0.01 to 0.5 uM by Western blot analysis; type: functional, cell-based; settings: dose 0.01-0.5 µM; summary of the method: as §2
KB-VIN [7] = experiment: Induction of apoptosis in human KB-VIN cells assessed as increase in cleaved caspase-8 expression at 0.01 to 0.5 uM by Western blot analysis; type: functional, cell-based; settings: dose 0.01-0.5 µM; summary of the method: as §2
KB-VIN [8] = experiment: Induction of apoptosis in human KB-VIN cells assessed as increase in cleaved caspase-3 expression at 0.01 to 0.5 uM by Western blot analysis; type: functional, cell-based; settings: dose 0.01-0.5 µM; summary of the method: as §2
KB-VIN [9] = experiment: Induction of apoptosis in human KB-VIN cells assessed as increase in cleaved caspase-9 expression at 0.01 to 0.5 uM by Western blot analysis; type: functional, cell-based; settings: dose 0.01-0.5 µM; summary of the method: as §2

## COc1ccc(S(=O)(=O)Nc2ccccc2CCc2ccccc2)cc1
KB
  GI50: 4410 nM

## COc1ccc(S(=O)(=O)Nc2cccnc2Nc2ccc(O)cc2)cc1 [ABT-751]
KB
  GI50: 801 nM
[1]
  GI50: 2070 nM
[2]
  GI50: 444 nM
KB7D [3]
  Activity: Active

## COc1ccc(S(=O)(=O)Nc2ccccc2CCc2ccc(C(=O)Nc3ccccc3N)cc2)cc1OC
KB
  GI50: 888 nM

## COc1ccc(S(=O)(=O)Nc2ccccc2CCc2ccc(C(=O)Nc3ccc(N)cc3)cc2)cc1
KB
  GI50: 286 nM

## COc1cc([C@@H]2c3cc4c(cc3[C@@H](O[C@@H]3O[C@@H]5CO[C@@H](C)O[C@H]5[C@H](O)[C@H]3O)[C@H]3COC(=O)[C@H]23)OCO4)cc(OC)c1O [ETOPOSIDE]
KB
  GI50: 8390 nM
[2]
  GI50: 98600 nM
KB7D [4]
  Activity: Active

## COc1ccc(S(=O)(=O)Nc2ccccc2CCc2ccc(C(=O)Nc3ccccc3)cc2)cc1
KB
  GI50: 137 nM

## COc1ccc(S(=O)(=O)Nc2ccccc2CCc2ccc(C(=O)Nc3cc(F)ccc3N)cc2)cc1
KB
  GI50: 66 nM
[1]
  GI50: 29 nM
[2]
  GI50: 12 nM
Histone deacetylase 1
  IC50: > 10000 nM
Histone deacetylase 2
  IC50: 9080 nM
[5]
  IC50: 1750 nM
Histone deacetylase 8
  IC50: > 10000 nM
KB-VIN [6]
  Activity: Active
KB-VIN [7]
  Activity: Active
KB-VIN [8]
  Activity: Active
KB-VIN [9]
  Activity: Active
